Laboratory results reported in ChEMBL document CHEMBL1157638, “Fluorescent epigenetic small molecule induces expression of the tumor suppressor ras-association domain family 1A and inhibits human prostate xenograft” (J Med Chem, 2010).
Calls of active or inactive are those of the source. The rule behind the calls is not given here.

Experiments:
Malme-3M = assay: Growth inhibition of human MALME-3M cells assessed as cell growth at 10 uM relative to untreated control; format: functional; details: read-out: Activity
SNB-19 = assay: Growth inhibition of human SNB19 cells assessed as cell growth at 10 nM relative to untreated control; format: functional; details: read-out: Activity
SNB-75 [1] = assay: Growth inhibition of human SNB75 cells; format: functional
NCI/ADR-RES = assay: Growth inhibition of human NCI/ADR-RES cells assessed as cell growth at 10 nM relative to untreated control; format: functional; details: read-out: Activity
M14 = assay: Growth inhibition of human M14 cells assessed as cell growth at 10 uM relative to untreated control; format: functional; details: read-out: Activity
UO-31 [2] = assay: Growth inhibition of human UO31 cells assessed as cell growth at 10 nM relative to untreated control; format: functional; details: read-out: Activity
[3] = Growth inhibition of human […] cells assessed as cell growth at 1 uM relative to untreated control; format: functional; details: read-out: Activity
HT-29 [4] = assay: Growth inhibition of human HT-29 cells assessed as cell growth at 10 uM relative to untreated control; format: functional; details: read-out: Activity
CAKI-1 = assay: Growth inhibition of human Caki1 cells assessed as cell growth at 1 uM relative to untreated control; format: functional; details: read-out: Activity
Summary of the method: (§1)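 Run externally at the National Cancer Institute as a 59-cell-line panel screen, with concentrations up to 100 μM. Growth was scored relative to control, where negative growth or total cell kill was possible. Data are in the Supporting Information.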

PC-3 = assay: […] in RASSF1A gene expression in human PC3 cells at 5 uM after 3 days hrs by RT-PCR; format: functional, cell-based
MDA-MB-231 [5] = assay: Growth inhibition of human MDA-MB-231 cells assessed as cell growth at 100 nM relative to untreated control; format: functional; details: read-out: Activity
HCT-116 [6] = assay: Growth inhibition of human HCT116 cells assessed as cell growth at 100 nM relative to untreated control; format: functional; details: read-out: Activity; summary of the method: as §1
MDA-MB-231 [7] = assay: Growth inhibition of human MDA-MB-231 cells assessed as cell growth at 10 nM relative to untreated control; format: functional; details: read-out: Activity
OVCAR-8 = assay: Growth inhibition of human OVCAR8 cells assessed as cell growth at 10 nM relative to untreated control; format: functional; details: read-out: Activity
K562 [8] = assay: Growth inhibition of human K562 cells assessed as cell growth at 10 uM relative to untreated control; format: functional; details: read-out: Activity
MCF7 [9] = assay: Growth inhibition of human MCF7 cells assessed as cell growth at 100 nM relative to untreated control; format: functional; details: read-out: Activity
NCI-H226 [10] = assay: Growth inhibition of human NCI-H226 cells assessed as cell growth at 100 nM relative to untreated control; format: functional; details: read-out: Activity
UO-31 [11] = assay: Growth inhibition of human UO31 cells assessed as cell growth at 10 uM relative to untreated control; format: functional; details: read-out: Activity
IGROV-1 [12] = assay: Growth inhibition of human IGROV1 cells assessed as cell growth at 1 nM relative to untreated control; format: functional; details: read-out: Activity
MCF7 [13] = assay: Growth inhibition of human MCF7 cells assessed as cell growth at 10 uM relative to untreated control; format: functional; details: read-out: Activity
HCT-15 [14] = assay: Growth inhibition of human HCT15 cells assessed as cell growth at 1 nM relative to untreated control; format: functional; details: read-out: Activity; summary of the method: as §1
NCI-H23 = assay: Growth inhibition of human NCI-H23 cells assessed as cell growth at 1 uM relative to untreated control; format: functional; details: read-out: Activity
KM12 [15] = assay: Growth inhibition of human KM12 cells assessed as cell growth at 1 uM relative to untreated control; format: functional; details: read-out: Activity
U-251 = assay: Growth inhibition of human U251 cells assessed as cell growth at 10 uM relative to untreated control; format: functional; details: read-out: Activity
OVCAR-5 = assay: Growth inhibition of human OVCAR5 cells assessed as cell growth at 1 nM relative to untreated control; format: functional; details: read-out: Activity
SNB-75 [16] = assay: Growth inhibition of human SNB75 cells assessed as cell growth at 100 nM relative to untreated control; format: functional; details: read-out: Activity
KM12 [17] = assay: Growth inhibition of human KM12 cells; format: functional
IGROV-1 [18] = assay: Growth inhibition of human IGROV1 cells assessed as cell growth at 10 uM relative to untreated control; format: functional; details: read-out: Activity
HT-29 [19] = assay: Growth inhibition of human HT-29 cells assessed as cell growth at 10 nM relative to untreated control; format: functional; details: read-out: Activity
SK-MEL-5 = assay: Growth inhibition of human SK-MEL-5 cells; format: functional
HL-60(TB) [20] = assay: Growth inhibition of human HL-60(TB) cells assessed as cell growth at 10 uM relative to untreated control; format: functional; details: read-out: Activity
HCT-15 [21] = assay: Growth inhibition of human HCT15 cells assessed as cell growth at 10 uM relative to untreated control; format: functional; details: read-out: Activity; summary of the method: as §1
K562 [22] = assay: Growth inhibition of human K562 cells assessed as cell growth at 1 nM relative to untreated control; format: functional; details: read-out: Activity
SF-539 = assay: Growth inhibition of human SF539 cells assessed as cell growth at 10 nM relative to untreated control; format: functional; details: read-out: Activity
[23] = molecular target: DNA (cytosine-5)-methyltransferase 3B (Homo sapiens) (UniProt Q9UBC3); assay: Binding affinity to DNMT3b in human PC3 cells cytoplasm at 5 uM after 1 hr by antibody staining; format: cell-based; details: PC-3
Summary of the method: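 PC-3 cells were plated overnight on fibronectin/[…]-coated slides and treated with 5 μM compound or DMSO for 1-6 h. Cells were PBS-washed, fixed in 4% formaldehyde, and stained with propidium iodide (nuclei) and anti-DNMT3a or anti-DNMT3b antibody. The compound was excited at 725 nm by multiphoton laser and imaged through a 500-550 nm filter by confocal microscopy.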

SK-MEL-28 = assay: Growth inhibition of human SK-MEL-28 cells; format: functional
ACHN = assay: Growth inhibition of human ACHN cells; format: functional
IGROV-1 [24] = assay: Growth inhibition of human IGROV1 cells assessed as cell growth at 10 nM relative to untreated control; format: functional; details: read-out: Activity
HL-60(TB) [25] = assay: Growth inhibition of human HL-60(TB) cells assessed as cell growth at 10 nM relative to untreated control; format: functional; details: read-out: Activity
NCI-H226 [26] = assay: Growth inhibition of human NCI-H226 cells assessed as cell growth at 10 uM relative to untreated control; format: functional; details: read-out: Activity
DU-145 = assay: Growth inhibition of human DU145 cells assessed as cell growth at 10 uM relative to untreated control; format: functional; details: read-out: Activity; summary of the method: as §1
HCT-116 [27] = assay: Growth inhibition of human HCT116 cells assessed as cell growth at 1 uM relative to untreated control; format: functional; details: read-out: Activity; summary of the method: as §1
[28] = read-out: LC50 (the source's name)

## COc1ccc2c(c1)[nH]c1c(C)c(OS(=O)(=O)c3cccc4c(N(C)C)cccc34)ccc12
Malme-3M
  growth at 10 µM: 12%
SNB-19
  growth at 0.01 µM: 88%
SNB-75 [1]
  GI50: 4.48 µM
  TGI: 47.1 µM
SNB-75 [1]; [28]
  CC50: > 100 µM
NCI/ADR-RES
  growth at 0.01 µM: 111%
M14
  growth at 10 µM: 17%
UO-31 [2]
  growth at 0.01 µM: 92%
[3]
  growth at 1 µM: 1%
HT-29 [4]
  growth at 10 µM: 8%
CAKI-1
  growth at 1 µM: 69%
PC-3
  Activity: Active
MDA-MB-231 [5]
  growth at 0.1 µM: 85%
HCT-116 [6]
  growth at 0.1 µM: 94%
MDA-MB-231 [7]
  growth at 0.01 µM: 86%
OVCAR-8
  growth at 0.01 µM: 103%
K562 [8]
  growth at 10 µM: 5%
MCF7 [9]
  growth at 0.1 µM: 81%
NCI-H226 [10]
  growth at 0.1 µM: 85%
UO-31 [11]
  growth at 10 µM: 24%
IGROV-1 [12]
  growth at 0.001 µM: 111%
MCF7 [13]
  growth at 10 µM: 8%
HCT-15 [14]
  growth at 0.001 µM: 98%
NCI-H23
  growth at 1 µM: 30%
KM12 [15]
  growth at 1 µM: 21%
U-251
  growth at 10 µM: 14%
OVCAR-5
  growth at 0.001 µM: 107%
SNB-75 [16]
  growth at 0.1 µM: 99%
KM12 [17]
  GI50: 41.5 µM
  TGI: > 100 µM
KM12 [17]; [28]
  CC50: > 100 µM
IGROV-1 [18]
  growth at 10 µM: 39%
HT-29 [19]
  growth at 0.01 µM: 106%
SK-MEL-5
  GI50: 2.73 µM
  TGI: 9.34 µM
SK-MEL-5; [28]
  CC50: > 100 µM
HL-60(TB) [20]
  growth at 10 µM: -18%
HCT-15 [21]
  growth at 10 µM: 19%
K562 [22]
  growth at 0.001 µM: 103%
SF-539
  growth at 0.01 µM: 95%
[23]
  Activity: Active
SK-MEL-28
  GI50: 50.3 µM
  TGI: > 100 µM
SK-MEL-28; [28]
  CC50: > 100 µM
ACHN
  GI50: 7.38 µM
  TGI: > 100 µM
ACHN; [28]
  CC50: > 100 µM
IGROV-1 [24]
  growth at 0.01 µM: 110%
HL-60(TB) [25]
  growth at 0.01 µM: 83%
NCI-H226 [26]
  growth at 10 µM: 39%
DU-145
  growth at 10 µM: 2%
HCT-116 [27]
  growth at 1 µM: 25%
